Several values for one entry are separate records, joined by “and”; a condition that tells them apart may be missing. Identical values can stand only once. Activity calls are given as the source filed them.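 How the source made its calls: active means cell killing, with a fitted half-maximal concentration at or below twice the top valid dose tested; inconclusive means flat fit with a moderate signal drop, or a poor fit; inactive means effect in the rising direction, plus the rest.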

Tested on in the first experiment: not listed separately
Description: A549 cell cytotoxicity, dose response, cytotoxicity control, CellTiter-Glo luminescence, dry powder, set 13 (AID 977617). The conditions noted are these: A549 viability, CellTiter-Glo ATP luminescence, 72 h; at 26 µM (top of the series). In a few lines: (§1)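 Test system – A549 human lung carcinoma cells, cell-based viability · Amount – 1000 cells/well · Read-out – viability via ATP, lower signal means cytotoxic · Dosing – compound concentration series on A549 cells · Incubation – 24 h pre-dosing, 72 h exposure at 37 °C · Medium – DMEM, 10% FBS · Technique – CellTiter-Glo ATP luminescence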
Take `C[C@@H](O)C#Cc1ccc2c(c1)O[C@@H](CN(C)S(=O)(=O)c1ccc(-c3ccccc3)cc1)[C@@H](C)CN([C@@H](C)CO)S2(=O)=O`: the activity change, negative = cytotoxicity is 0.446% (inactive). Regarding `C[C@@H](O)C#Cc1ccc2c(c1)O[C@@H](CN(C)Cc1ccncc1)[C@@H](C)CN([C@@H](C)CO)S2(=O)=O`, the activity change, negative = cytotoxicity is -7.94% (inactive). As for `C[C@@H](O)C#Cc1ccc2c(c1)O[C@@H](CN(C)Cc1cccnc1)[C@@H](C)CN([C@@H](C)CO)S2(=O)=O`, the activity change, negative = cytotoxicity is -0.989% (inactive). As to `CO[C@H]1CN(C)C(=O)c2ccc(NC(=O)c3ccc(F)cc3)cc2OC[C@H](C)N(C(=O)c2ccc(F)cc2)C[C@@H]1C`, the activity change, negative = cytotoxicity was 2.69% (inactive).

As to `C[C@@H](O)C#Cc1ccc2c(c1)O[C@@H](CN(C)C(=O)c1ccc(-c3ccccc3)cc1)[C@@H](C)CN([C@@H](C)CO)S2(=O)=O`, the activity change, negative = cytotoxicity is -7.04% (inactive). `C[C@H](O)C#Cc1ccc2c(c1)O[C@@H](CN(C)Cc1ccc(-c3ccccc3)cc1)[C@@H](C)CN([C@H](C)CO)S2(=O)=O`: the activity change, negative = cytotoxicity is 12.2% (inactive). For the molecule `COc1ccc(-c2ccc3c(c2)O[C@@H](CN(C)Cc2ccc(-c4ccccc4)cc2)[C@@H](C)CN([C@@H](C)CO)S3(=O)=O)cc1`, the activity change, negative = cytotoxicity was -11.8% (inactive). On to `C[C@H]1CN([C@@H](C)CO)S(=O)(=O)c2ccc(Br)cc2O[C@H]1CN(C)Cc1ccc(-c2ccccc2)cc1`, for which the activity change, negative = cytotoxicity is -3.47% (inactive). For `CNC[C@@H]1Oc2cc(Br)ccc2S(=O)(=O)N([C@@H](C)CO)C[C@@H]1C`, the activity change, negative = cytotoxicity is -12.1% (inactive).

For another experiment, the system named is A549 viability, CellTiter-Glo ATP luminescence, 72 h. Described as above.
Details: not given
In a few lines: as §1
By AC50 is commonly meant the concentration giving half of the maximal activity seen. As to `C[C@@H]1CN([C@@H](C)CO)S(=O)(=O)c2ccc(C#C[C@@H](C)O)cc2O[C@H]1CN(C)Cc1ccc(-c2ccccc2)cc1`, the AC50 was 26.1 µM. As for `Cc1cccc(-c2ccc(CN(C)C[C@@H]3Oc4cc(C#C[C@@H](C)O)ccc4S(=O)(=O)N([C@@H](C)CO)C[C@@H]3C)cc2)c1`, the AC50 is 15 µM. For the molecule `C[C@H](O)C#Cc1ccc2c(c1)O[C@@H](CN(C)Cc1ccc(-c3ccccc3)cc1)[C@H](C)CN([C@H](C)CO)S2(=O)=O`, the AC50 is 22.1 µM.

Turning to `C[C@H](O)C#Cc1ccc2c(c1)O[C@H](CN(C)Cc1ccc(-c3ccccc3)cc1)[C@@H](C)CN([C@H](C)CO)S2(=O)=O`, the AC50 is 19.4 µM. In the case of `C[C@H](O)C#Cc1ccc2c(c1)O[C@H](CN(C)Cc1ccc(-c3ccccc3)cc1)[C@@H](C)CN([C@@H](C)CO)S2(=O)=O`, the AC50 is 6 µM. On to `C[C@@H](O)C#Cc1ccc2c(c1)O[C@@H](CN(C)Cc1ccc(-c3cccc(Cl)c3)cc1)[C@@H](C)CN([C@@H](C)CO)S2(=O)=O`, for which the AC50 was 14.1 µM. On to `COc1ccccc1-c1ccc(CN(C)C[C@@H]2Oc3cc(C#C[C@@H](C)O)ccc3S(=O)(=O)N([C@@H](C)CO)C[C@@H]2C)cc1`, for which the AC50 was 12.9 µM. The same measure, in the same setting: the result for `C[C@@H](O)C#Cc1ccc2c(c1)O[C@H](CN(C)Cc1ccc(-c3ccccc3)cc1)[C@@H](C)CN([C@@H](C)CO)S2(=O)=O` reads 19.4 µM; that for `C[C@H](O)C#Cc1ccc2c(c1)O[C@@H](CN(C)Cc1ccc(-c3ccccc3)cc1)[C@@H](C)CN([C@@H](C)CO)S2(=O)=O`, 22.6 µM; that for `C[C@@H](O)C#Cc1ccc2c(c1)O[C@@H](CN(C)Cc1ccc(-c3ccccc3)cc1)[C@@H](C)CN([C@@H](C)CO)S2(=O)=O`, 17.7 µM and 19 µM. Take `C[C@H](CO)N1C[C@H](C)[C@@H](CN(C)Cc2ccc(-c3ccccc3)cc2)Oc2cc(C#C[C@@H](C)O)ccc2S1(=O)=O`: the concentration at half-maximal activity (AC50) is 27.1 µM.

With `Cc1ccccc1-c1ccc(CN(C)C[C@@H]2Oc3cc(C#C[C@@H](C)O)ccc3S(=O)(=O)N([C@@H](C)CO)C[C@@H]2C)cc1`, the AC50 was 16.7 µM. `C[C@@H](O)C#Cc1ccc2c(c1)O[C@@H](CN(C)Cc1ccc(-c3ccccc3Cl)cc1)[C@@H](C)CN([C@@H](C)CO)S2(=O)=O`: the AC50 is 14.4 µM. As for `C[C@@H](O)C#Cc1ccc2c(c1)O[C@@H](CN(C)Cc1ccc(-c3ccc(Cl)cc3)cc1)[C@@H](C)CN([C@@H](C)CO)S2(=O)=O`, the AC50 was 9.62 µM. As to `C[C@H](O)C#Cc1ccc2c(c1)O[C@@H](CN(C)Cc1ccc(-c3ccccc3)cc1)[C@H](C)CN([C@@H](C)CO)S2(=O)=O`, the concentration at half-maximal activity (AC50) is 26.1 µM. On the same count and under the same terms, the result for `COc1cccc(-c2ccc(CN(C)C[C@@H]3Oc4cc(C#C[C@@H](C)O)ccc4S(=O)(=O)N([C@@H](C)CO)C[C@@H]3C)cc2)c1` reads 15.2 µM; that for `COc1ccc(-c2ccc(CN(C)C[C@@H]3Oc4cc(C#C[C@@H](C)O)ccc4S(=O)(=O)N([C@@H](C)CO)C[C@@H]3C)cc2)cc1`, 14.1 µM; that for `C[C@H]1CN([C@@H](C)CO)S(=O)(=O)c2ccc(C#CC(C)(C)O)cc2O[C@H]1CN(C)Cc1ccc(-c2ccccc2)cc1`, 19.9 µM. As for `Cc1ccc(-c2ccc(CN(C)C[C@@H]3Oc4cc(C#C[C@@H](C)O)ccc4S(=O)(=O)N([C@@H](C)CO)C[C@@H]3C)cc2)cc1`, the AC50 is 15.7 µM.

Source of the values: PubChem BioAssay AID977617 (Broad Institute, 2014).
